Measurements: ChEMBL document CHEMBL1138529, “Efficacy, pharmacokinetics, and metabolism of tetrahydroquinoline inhibitors of Plasmodium falciparum protein farnesyltransferase” (Antimicrob Agents Chemother, 2007)
Active and inactive are the calls of the source.

Assays:
[1] = system: Rattus norvegicus; test: Toxicity in Plasmodium berghei NK65 infected Sprague-Dawley rat assessed as effect on electrolyte levels at 50 mg/kg, perorally administered every 8 hrs for 3 days; assay type: organism-based; set-up: dose 50 mg/kg, route oral; conditions: in vivo, po
Method in brief: (§1)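 Female Sprague-Dawley rats, 10-12 weeks, n = 3 per schedule. Dosed 50 mg/kg by oral gavage every 8 h or every 12 h for 72 h. At the end of dosing, blood was sent to a clinical laboratory for complete blood counts, white cell differentials, electrolytes, glucose, renal function, liver enzymes and cholesterol.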

[2] = Inhibition of alpha1 adrenergic receptor at 10 uM
Method in brief: (§2)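 Radioligand displacement screen at a 10 μM test concentration, run by a contract lab across a panel of 50 receptors, pharmacologically active ion channels and transporters. The read-out is the decrease in specific radiolabeled ligand binding, expressed as a percentage. A decrease above 50% was considered significant.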

[3] = system: Salmonella typhimurium; test: Toxicity against Salmonella enterica serovar Typhimurium TA100; assay type: organism-based, Salmonella enterica subsp. enterica serovar Typhimurium; conditions: in vivo
Method in brief: (§3)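 Ames fluctuation test in S. Typhimurium TA98 (frameshift) and TA100 (base substitution), with and without rat liver S9. Tested at 5, 10, 50 and 100 μM plus higher concentrations, 48 wells each, in histidine-free liquid medium for 96 h. Growth read spectrophotometrically by pH-indicator color change. Bacterial cytotoxicity assayed in parallel at the same concentrations.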

[4] = biological target: Muscarinic acetylcholine receptor M2 (Homo sapiens) (UniProt P08172); test: Inhibition of muscarinic M2 receptor at 10 uM
Method in brief: (§4)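 Radioligand displacement at a contract lab across a panel of 50 receptors, ion channels and transporters, single test concentration 10 μM; loss of specific ligand binding reported as percent, with >50% decrease counted as significant.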

[5] = system: Rattus norvegicus; test: Toxicity in Plasmodium berghei NK65 infected Sprague-Dawley rat assessed as effect on cholesterol levels at 50 mg/kg, perorally administered every 12 hrs for 3 days; assay type: organism-based; set-up: dose 50 mg/kg, route oral; conditions: in vivo, po, in the assay text read “every 8 hrs” for “every 12 hrs”; method in brief: as §1
[6] = biological target: Neuropeptide Y receptor type 1 (Homo sapiens) (UniProt P25929); test: Inhibition of neuropeptide Y1 receptor at 10 uM; method in brief: as §4
[7] = system: Plasmodium falciparum; test: Antiplasmodial activity against chloroquine-sensitive Plasmodium falciparum 3D7 by [3H]hypoxanthine uptake; assay type: functional; conditions: read-out: ED50 (the source's name)
Method in brief: (§5)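 Asynchronous cultures at 0.5% parasitemia and 0.5% hematocrit in RPMI 1640 with 20% heat-inactivated human A+ plasma, exposed to serially diluted inhibitor (top final 5 μM, from DMSO stock) under 5% CO2/5% O2/90% N2 at 37°C for 48 h. [3H]hypoxanthine was then added for 24 h and harvested counts were background-subtracted against DMSO-only controls. ED50 came from linear regression, as the mean of duplicates.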

[8] = biological target: Histamine H1 receptor (Homo sapiens) (UniProt P35367); test: Inhibition of histamine H1 receptor at 10 uM; method in brief: as §4
[9] = system: Salmonella typhimurium; test: Toxicity against Salmonella enterica serovar Typhimurium TA98; assay type: organism-based, Salmonella enterica subsp. enterica serovar Typhimurium; conditions: in vivo; method in brief: as §3
[10] = Elimination half life in BALB/c mouse at 50 mg/kg, po; assay type: ADME, organism-based; set-up: dose 50 mg/kg, route oral; conditions: in vivo, read-out: beta t1/2
Method in brief: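 50 mg/kg by oral gavage in 3% EtOH-7% Tween 80-90% normal saline to groups of three females (BALB/c mice, 8–10 weeks, tail bleed; Sprague-Dawley rats, 10–12 weeks, saphenous vein). Plasma extracted with acetonitrile/internal standard, LC/MS; means of three animals. Oral elimination half-life depends on absorption rate as well as elimination.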

[11] = AUC in Sprague-Dawley rat at 2 mg/kg, iv; assay type: ADME, organism-based; set-up: dose 2 mg/kg, route intravenous; conditions: plasma
Method in brief: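 Three female Sprague-Dawley rats per group (10–12 weeks), jugular-vein catheterized; 2 mg/kg in 3% EtOH-7% Tween 80-90% normal saline given through the catheter. Plasma drawn from the catheter at set times, acetonitrile extraction with internal standard, LC/MS quantification.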

[12] = biological target: Adenosine A2A receptor (Homo sapiens) (UniProt P29274); test: Inhibition of adenosine A2A receptor at 10 uM
[13] = system: Rattus norvegicus; test: Toxicity in Plasmodium berghei NK65 infected Sprague-Dawley rat assessed as effect on renal function at 50 mg/kg, perorally administered every 8 hrs for 3 days; assay type: organism-based; set-up: dose 50 mg/kg, route oral; conditions: in vivo, po; method in brief: as §1
[14] = Inhibition of somatostatin receptor at 10 uM; method in brief: as §2
[15] = Inhibition of Potassium channel at 10 uM; method in brief: as §2
[16] = biological target: Neurotensin receptor type 1 (Homo sapiens) (UniProt P30989); test: Inhibition of NTS1 receptor at 10 uM
Method in brief: (§6)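 Radioligand displacement screen by a contractor across 50 receptors, ion channels and transporters, test compound at 10 μM; decrease in specific ligand binding expressed as percentage, with >50% decrease taken as significant.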

[17] = biological target: Mu-type opioid receptor (Homo sapiens) (UniProt P35372); test: Inhibition of mu opioid receptor at 10 uM; method in brief: as §4
[18] = system: Rattus norvegicus; test: Toxicity in Plasmodium berghei NK65 infected Sprague-Dawley rat assessed as effect on electrolyte levels at 50 mg/kg, perorally administered every 12 hrs for 3 days; assay type: organism-based; set-up: dose 50 mg/kg, route oral; conditions: in vivo, po; method in brief: as §1
[19] = biological target: Alpha-2A adrenergic receptor (Homo sapiens) (UniProt P08913); test: Inhibition of alpha2 adrenergic receptor at 10 uM; method in brief: as §4
[20] = Metabolic stability in rat liver microsomes; assay type: ADME, Microsome
Method in brief: (§7)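 Pooled female liver microsomes at 0.5 mg/ml in 0.1 M potassium phosphate pH 7.4, 3 mM MgCl2, 1 mM EDTA, with NADPH regenerating system (1 mM NADP+, 5 mM glucose-6-phosphate, 1 U/ml G6PDH). Preincubated 10 min at 37°C, then compound added to 1 μM final. Time points quenched with 3 volumes acetonitrile plus internal standard; parent quantified by LC/MS; half-life reported.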

[21] = biological target: Kappa-type opioid receptor (Homo sapiens) (UniProt P41145); test: Inhibition of kappa opioid receptor at 10 uM; method in brief: as §4
[22] = biological target: D(1A) dopamine receptor (Homo sapiens) (UniProt P21728); test: Inhibition of dopamine D1 receptor at 10 uM; method in brief: as §4
[23] = biological target: Muscarinic acetylcholine receptor M1 (Homo sapiens) (UniProt P11229); test: Inhibition of muscarinic M1 receptor at 10 uM; method in brief: as §4
[24] = biological target: Adenosine receptor A3 (Homo sapiens) (UniProt P0DMS8); test: Inhibition of adenosine A3 receptor at 10 uM; method in brief: as §6
[25] = system: Plasmodium berghei; test: Antiplasmodial activity as reduced parasitaemia against Plasmodium berghei NK65 infected Sprague-Dawley rat at 50 mg/kg every 8 hrs peroral dose for 3 days
[26] = system: Plasmodium falciparum; test: Antiplasmodial activity against chloroquine-resistant Plasmodium falciparum K1 by [3H]hypoxanthine uptake; assay type: functional; conditions: read-out: ED50 (the source's name); method in brief: as §5
[27] = Metabolic stability in mouse liver microsomes; assay type: ADME, Microsome; method in brief: as §7
[28] = system: Rattus norvegicus; test: Toxicity in Sprague-Dawley rat at 50 mg/kg, po; assay type: organism-based; set-up: dose 50 mg/kg, route oral; conditions: in vivo
Method in brief: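 Female Sprague-Dawley rats, 10-12 weeks, three per group. 50 mg/kg oral gavage in 3% EtOH-7% Tween 80-90% normal saline. Saphenous vein plasma sampled over time, and animals observed for adverse reactions.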

[29] = system: Rattus norvegicus; test: Toxicity in Plasmodium berghei NK65 infected Sprague-Dawley rat assessed as effect on white blood cell differentials at 50 mg/kg, perorally administered every 12 hrs for 3 days; assay type: organism-based; set-up: dose 50 mg/kg, route oral; conditions: in vivo, po; method in brief: as §1
[30] = biological target: Beta-1 adrenergic receptor (Homo sapiens) (UniProt P08588); test: Inhibition of beta-1 adrenergic receptor at 10 uM; method in brief: as §4
[31] = system: Rattus norvegicus; test: Toxicity in Plasmodium berghei NK65 infected Sprague-Dawley rat assessed as effect on blood counts at 50 mg/kg, perorally administered every 12 hrs for 3 days; assay type: organism-based; set-up: dose 50 mg/kg, route oral; conditions: in vivo, po; method in brief: as §1

Chain of D(1A) dopamine receptor (Homo sapiens) (P21728 whole entry): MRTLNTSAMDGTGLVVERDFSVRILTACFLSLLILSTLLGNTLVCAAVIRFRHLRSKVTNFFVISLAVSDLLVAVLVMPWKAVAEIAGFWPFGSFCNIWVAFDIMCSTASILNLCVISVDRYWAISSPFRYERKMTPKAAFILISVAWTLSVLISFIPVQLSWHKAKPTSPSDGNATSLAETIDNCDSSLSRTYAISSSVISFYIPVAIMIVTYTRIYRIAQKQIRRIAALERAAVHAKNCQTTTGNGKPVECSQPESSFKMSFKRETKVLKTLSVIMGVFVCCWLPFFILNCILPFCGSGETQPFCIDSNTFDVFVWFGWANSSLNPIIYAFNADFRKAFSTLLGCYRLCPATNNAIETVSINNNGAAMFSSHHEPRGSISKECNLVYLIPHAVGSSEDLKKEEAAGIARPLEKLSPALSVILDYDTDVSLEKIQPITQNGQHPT
Chain of Neurotensin receptor type 1 (Homo sapiens) (P30989 whole entry): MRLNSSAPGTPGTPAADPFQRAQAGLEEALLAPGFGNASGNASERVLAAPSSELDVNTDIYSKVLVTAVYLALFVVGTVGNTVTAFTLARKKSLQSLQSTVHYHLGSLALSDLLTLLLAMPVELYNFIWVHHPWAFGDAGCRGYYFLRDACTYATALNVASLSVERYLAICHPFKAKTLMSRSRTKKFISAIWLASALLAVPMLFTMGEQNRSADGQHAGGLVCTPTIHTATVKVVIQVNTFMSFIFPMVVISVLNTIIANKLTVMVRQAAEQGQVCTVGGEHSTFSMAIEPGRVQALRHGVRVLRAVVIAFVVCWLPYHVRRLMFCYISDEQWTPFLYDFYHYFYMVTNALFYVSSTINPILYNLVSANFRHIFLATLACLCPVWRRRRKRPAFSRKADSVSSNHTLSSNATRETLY
Chain of Muscarinic acetylcholine receptor M1 (Homo sapiens) (P11229 whole entry): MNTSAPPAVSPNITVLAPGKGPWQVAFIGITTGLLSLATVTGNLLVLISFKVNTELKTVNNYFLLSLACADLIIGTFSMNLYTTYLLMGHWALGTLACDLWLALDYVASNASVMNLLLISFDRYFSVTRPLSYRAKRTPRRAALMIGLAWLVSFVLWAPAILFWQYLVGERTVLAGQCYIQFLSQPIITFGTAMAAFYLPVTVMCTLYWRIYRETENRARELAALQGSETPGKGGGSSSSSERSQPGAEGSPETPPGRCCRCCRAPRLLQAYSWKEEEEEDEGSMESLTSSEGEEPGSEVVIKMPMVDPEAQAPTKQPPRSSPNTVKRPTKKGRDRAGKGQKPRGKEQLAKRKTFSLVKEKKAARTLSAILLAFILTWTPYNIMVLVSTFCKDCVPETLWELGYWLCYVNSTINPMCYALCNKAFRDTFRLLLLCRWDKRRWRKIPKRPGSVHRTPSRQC
Chain of Adenosine receptor A3 (Homo sapiens) (P0DMS8 whole entry): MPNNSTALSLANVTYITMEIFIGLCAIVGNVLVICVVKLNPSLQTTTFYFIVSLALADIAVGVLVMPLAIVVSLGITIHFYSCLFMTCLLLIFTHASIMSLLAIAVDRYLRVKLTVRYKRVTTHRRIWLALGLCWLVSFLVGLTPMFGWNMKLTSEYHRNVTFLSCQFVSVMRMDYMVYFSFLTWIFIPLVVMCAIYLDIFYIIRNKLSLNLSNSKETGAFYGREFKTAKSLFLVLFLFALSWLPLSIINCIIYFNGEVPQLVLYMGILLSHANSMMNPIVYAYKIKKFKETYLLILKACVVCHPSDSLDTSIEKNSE
Chain of Alpha-2A adrenergic receptor (Homo sapiens) (P08913 whole entry): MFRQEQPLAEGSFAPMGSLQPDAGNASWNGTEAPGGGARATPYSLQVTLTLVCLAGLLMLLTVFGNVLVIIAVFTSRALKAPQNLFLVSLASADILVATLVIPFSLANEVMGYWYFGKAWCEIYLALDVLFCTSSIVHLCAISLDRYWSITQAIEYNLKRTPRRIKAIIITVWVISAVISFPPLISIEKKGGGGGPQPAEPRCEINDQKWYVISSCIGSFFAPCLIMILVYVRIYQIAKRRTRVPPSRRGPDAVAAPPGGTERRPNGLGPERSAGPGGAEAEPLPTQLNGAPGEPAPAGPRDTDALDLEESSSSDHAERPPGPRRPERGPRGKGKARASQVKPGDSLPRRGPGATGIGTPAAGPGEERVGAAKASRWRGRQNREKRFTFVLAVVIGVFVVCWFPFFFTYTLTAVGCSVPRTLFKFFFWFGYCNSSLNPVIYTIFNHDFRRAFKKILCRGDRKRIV
Chain of Muscarinic acetylcholine receptor M2 (Homo sapiens) (P08172 whole entry): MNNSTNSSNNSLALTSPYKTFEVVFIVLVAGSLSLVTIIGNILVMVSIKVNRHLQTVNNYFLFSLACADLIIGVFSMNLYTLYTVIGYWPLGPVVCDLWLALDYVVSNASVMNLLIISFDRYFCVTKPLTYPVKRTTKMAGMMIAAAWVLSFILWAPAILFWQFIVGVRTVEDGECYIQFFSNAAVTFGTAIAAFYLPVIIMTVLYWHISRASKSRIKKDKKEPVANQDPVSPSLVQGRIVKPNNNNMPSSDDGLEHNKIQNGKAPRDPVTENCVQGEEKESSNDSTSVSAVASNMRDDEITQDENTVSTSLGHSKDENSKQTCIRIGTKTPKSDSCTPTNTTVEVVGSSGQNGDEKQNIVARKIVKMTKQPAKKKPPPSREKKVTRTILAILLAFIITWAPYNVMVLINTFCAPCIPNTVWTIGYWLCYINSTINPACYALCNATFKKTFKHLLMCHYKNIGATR
Chain of Neuropeptide Y receptor type 1 (Homo sapiens) (P25929 whole entry): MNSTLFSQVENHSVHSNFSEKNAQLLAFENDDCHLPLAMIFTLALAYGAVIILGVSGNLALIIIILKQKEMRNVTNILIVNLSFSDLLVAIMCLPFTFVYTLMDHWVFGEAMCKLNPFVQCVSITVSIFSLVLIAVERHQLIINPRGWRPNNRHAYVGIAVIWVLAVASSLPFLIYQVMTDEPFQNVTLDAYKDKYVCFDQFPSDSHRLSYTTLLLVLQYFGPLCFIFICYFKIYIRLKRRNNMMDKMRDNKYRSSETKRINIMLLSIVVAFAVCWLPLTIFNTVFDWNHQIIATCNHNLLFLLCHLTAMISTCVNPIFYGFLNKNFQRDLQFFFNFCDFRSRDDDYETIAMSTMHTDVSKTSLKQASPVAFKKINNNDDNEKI
Chain of Histamine H1 receptor (Homo sapiens) (P35367 whole entry): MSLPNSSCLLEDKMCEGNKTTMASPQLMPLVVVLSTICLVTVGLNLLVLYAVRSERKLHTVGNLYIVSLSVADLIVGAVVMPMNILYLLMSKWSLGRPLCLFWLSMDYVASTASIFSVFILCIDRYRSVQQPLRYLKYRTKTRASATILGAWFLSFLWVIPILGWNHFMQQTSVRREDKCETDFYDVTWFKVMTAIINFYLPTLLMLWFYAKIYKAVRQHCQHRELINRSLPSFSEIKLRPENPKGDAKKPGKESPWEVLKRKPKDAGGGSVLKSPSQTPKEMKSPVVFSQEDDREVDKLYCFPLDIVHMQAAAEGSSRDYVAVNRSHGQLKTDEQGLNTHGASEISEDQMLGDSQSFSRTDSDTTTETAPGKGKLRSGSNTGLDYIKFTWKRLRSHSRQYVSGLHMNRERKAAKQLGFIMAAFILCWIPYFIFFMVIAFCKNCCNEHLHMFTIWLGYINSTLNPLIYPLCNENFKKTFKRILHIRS
Chain of Beta-1 adrenergic receptor (Homo sapiens) (P08588 whole entry, looked up): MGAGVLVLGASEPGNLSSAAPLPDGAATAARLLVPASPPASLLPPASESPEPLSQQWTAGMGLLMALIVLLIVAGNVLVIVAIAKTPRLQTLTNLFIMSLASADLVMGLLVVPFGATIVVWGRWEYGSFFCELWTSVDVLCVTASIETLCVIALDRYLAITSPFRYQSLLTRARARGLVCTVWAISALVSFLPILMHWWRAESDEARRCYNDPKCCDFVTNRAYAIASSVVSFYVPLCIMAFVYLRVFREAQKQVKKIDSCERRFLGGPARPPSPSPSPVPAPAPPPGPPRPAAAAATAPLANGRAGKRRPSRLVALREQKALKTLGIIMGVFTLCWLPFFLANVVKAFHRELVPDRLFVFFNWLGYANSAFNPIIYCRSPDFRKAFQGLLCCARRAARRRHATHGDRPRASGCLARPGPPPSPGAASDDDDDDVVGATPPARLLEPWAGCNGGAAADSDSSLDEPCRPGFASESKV
Chain of Adenosine A2A receptor (Homo sapiens) (P29274 whole entry, looked up): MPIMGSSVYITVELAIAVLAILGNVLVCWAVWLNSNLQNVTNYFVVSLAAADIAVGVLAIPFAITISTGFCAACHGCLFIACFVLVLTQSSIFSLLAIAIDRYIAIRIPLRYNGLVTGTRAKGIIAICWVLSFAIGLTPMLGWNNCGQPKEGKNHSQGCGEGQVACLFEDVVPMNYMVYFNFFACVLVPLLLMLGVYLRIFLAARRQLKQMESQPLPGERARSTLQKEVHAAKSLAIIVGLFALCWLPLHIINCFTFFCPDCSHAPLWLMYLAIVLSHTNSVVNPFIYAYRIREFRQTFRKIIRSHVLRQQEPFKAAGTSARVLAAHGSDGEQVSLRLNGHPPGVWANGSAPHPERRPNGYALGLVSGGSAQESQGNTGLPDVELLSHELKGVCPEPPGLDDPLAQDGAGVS
Chain of Kappa-type opioid receptor (Homo sapiens) (P41145 whole entry): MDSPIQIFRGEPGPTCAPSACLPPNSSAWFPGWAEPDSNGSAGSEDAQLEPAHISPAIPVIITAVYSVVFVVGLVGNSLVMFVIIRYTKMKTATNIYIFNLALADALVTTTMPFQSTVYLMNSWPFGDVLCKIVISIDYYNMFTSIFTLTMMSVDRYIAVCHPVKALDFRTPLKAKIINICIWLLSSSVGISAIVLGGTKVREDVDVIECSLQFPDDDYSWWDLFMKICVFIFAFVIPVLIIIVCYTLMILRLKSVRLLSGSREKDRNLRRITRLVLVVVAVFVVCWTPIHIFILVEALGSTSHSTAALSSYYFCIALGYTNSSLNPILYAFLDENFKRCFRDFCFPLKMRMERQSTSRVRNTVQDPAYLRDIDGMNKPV

**Q.** What does the source list for `COC(=O)N1CCC(CN(C2Cc3cc(C#N)ccc3N(Cc3cncn3C)C2)S(=O)(=O)c2ccccn2)CC1` (stereo unspecified)?
**A.** Activity [1]: Non-toxic; inhibition [2]: inactive; Activity [3]: Non-toxic; inhibition [4]: 77%; Activity [5]: Non-toxic; inhibition [6]: inactive; EC50 [7]: 16 nM; inhibition [8]: inactive; Activity [9]: Non-toxic; half-life [10]: 18 min; AUC [11]: 0.533 µM·h; inhibition [12]: inactive; Activity [13]: Non-toxic; inhibition [14]: inactive; inhibition [15]: inactive; inhibition [16]: inactive; inhibition [17]: inactive; Activity [18]: Non-toxic; inhibition [19]: inactive; half-life [20]: 14 min; inhibition [21]: inactive; inhibition [22]: inactive; inhibition [23]: 64%; inhibition [24]: inactive; Activity [25]: Active; EC50 [26]: 15 nM; half-life [27]: 5.8 min; Activity [28]: Non-toxic; Activity [29]: Non-toxic; inhibition [30]: inactive; Activity [31]: Non-toxic
